≈ marks a conversion by molar mass, not a printed value. Calls of active or inactive are those of the source. The rule behind the calls is not given here.
Columns and labels:
Aphis gossypii = test: Insecticidal activity against Aphis gossypii (cotton aphid) DAS lab strain by leaf disk bioassay; assay type: functional; details: foliar
Myzus persicae [1] = test: Insecticidal activity against drug resistant Myzus persicae R-4013A (green peach aphid) by leaf disk bioassay; assay type: functional; details: foliar
Myzus persicae [2] = test: Insecticidal activity against Myzus persicae S-USIL (green peach aphid) by leaf disk bioassay; assay type: functional; details: foliar
Myzus persicae [3] = test: Insecticidal activity against Myzus persicae (green peach aphid) DAS lab strain by leaf disk bioassay; assay type: functional; details: foliar
Bemisia tabaci [4] = test: Insecticidal activity against Bemisia tabaci S-4971BT1 (sweet potato whitefly) by leaf disk bioassay; assay type: functional; details: S-4971BT1, foliar
Bemisia tabaci [5] = test: Insecticidal activity against rothamsted-resistant Bemisia tabaci Q-biotype R-4971BT9 (sweet potato whitefly) by leaf disk bioassay; assay type: functional; details: Q-biotype R-4971BT9, foliar
Bemisia tabaci [6] = test: Insecticidal activity against rothamsted-resistant Bemisia tabaci R-4991BT1 (sweet potato whitefly) by leaf disk bioassay; assay type: functional; details: R-4991BT1, foliar
Bemisia tabaci [7] = test: Insecticidal activity against DAS-susceptible Bemisia tabaci S-4971BT1 (sweet potato whitefly) by leaf disk bioassay; assay type: functional; details: S-4971BT1, foliar
Bemisia tabaci [8] = test: Insecticidal activity against DAS insecticide-resistant Bemisia tabaci B-biotype R-PBI (sweet potato whitefly) by leaf disk bioassay; assay type: functional; details: foliar
Bemisia tabaci [9] = test: Insecticidal activity against drug sensitive Bemisia tabaci DAS (sweet potato whitefly) lab strain by leaf disk bioassay; assay type: functional; details: foliar
Bemisia tabaci [10] = test: Insecticidal activity against Bemisia tabaci DAS (sweet potato whitefly) lab strain by leaf disk bioassay; assay type: functional; details: foliar
Myzus persicae [11] = test: Displacement of [3H]imidacloprid from nicotinic acetylcholine receptor in Myzus persicae (green peach aphid) homogenates by scintillation counting
Outline: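 Frozen (-80 °C) aphids homogenized at 4 °C in sucrose/Tris/EDTA/PMSF buffer (pH 7.2), filtered, spun 3500 rpm 15 min then 17500 rpm 20 min (4 °C). Pellet resuspended in 120 mM NaCl, 50 mM Tris (pH 7.4). ~2 nM [3H]IMI, 70 μg protein/well and competitor for 60 min at ~22 °C. Protein-started, filtration-stopped, scintillation-counted; total and filter binding measured.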

Drosophila melanogaster = test: Activation of Drosophila melanogaster nicotinic acetylcholine receptor alpha2 expressed in Xenopus laevis co-expressing chicken nicotinic acetylcholine receptor beta2 subunit by electrophysiology method
Outline: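 Drosophila α2 cRNA co-injected with chicken β2 and C. elegans ric-3 chaperone into defolliculated X. laevis oocytes (≤50 nL at 1 ng/nL). Oocytes held singly in ND-96 (pH 7.6) at 18 °C and recorded 1-4 days after injection on an automated oocyte recording system.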

CYP6G1 [12] = test: Drug metabolism in Drosophila melanogaster D.mel-2 cells over-expressing in CYP6G1 assessed as drug recovery measured 24 hr post dose by HPLC method; assay type: ADME; details: D.mel-2 cells over-expressing CYP6G1, read-out: Drug recovery
CYP6G1 [13] = test: (§1) Drug metabolism in Drosophila melanogaster D.mel-2 cells deficient in CYP6G1 assessed as drug recovery measured 24 hr post dose by HPLC method; assay type: ADME; details: D.mel-2 cells deficient in CYP6G1, read-out: Drug recovery
Myzus persicae [14] = test: Insecticidal activity against Myzus persicae (green peach aphid) infested UV irradiated leaves of pepper plant exposed to compound at 124 ppm assessed as insect control efficacy post 7 days UV exposure relative to untreated control; assay type: functional
Outline: (§2)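 Aphid control on treated UV-exposed pepper leaves scored 3 days after infestation; four replicates per treatment and time point.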

Myzus persicae [15] = test: Insecticidal activity against Myzus persicae (green peach aphid) infested UV irradiated leaves of pepper plant exposed to compound at 124 ppm assessed as insect control efficacy post 3 days UV exposure relative to untreated control; assay type: functional; outline: as §2
Myzus persicae [16] = test: Insecticidal activity against Myzus persicae (green peach aphid) infested UV irradiated leaves of pepper plant exposed to compound at 124 ppm assessed as insect control efficacy post 0 day UV exposure relative to untreated control; assay type: functional; outline: as §2
[17] = Stability assessed as half life for photolysis in UV chamber at 1000 ppm by HPLC method; assay type: physicochemical
Bemisia tabaci [18] = test: Resistance index, ratio of LC50 for rothamsted-resistant Bemisia tabaci Q-biotype R-CHLORAKA (sweet potato whitefly) to LC50 for Bemisia tabaci SUD-S; assay type: functional
Bemisia tabaci [19] = test: Resistance index, ratio of LC50 for rothamsted-resistant Bemisia tabaci Q-biotype R-4971BT9 (sweet potato whitefly) to LC50 for Bemisia tabaci S-4971BT1; assay type: functional
Bemisia tabaci [20] = test: Resistance index, ratio of LC50 for drug resistant rothamsted-resistant Bemisia tabaci R-4991BT1 (sweet potato whitefly) to LC50 for DAS-susceptible Bemisia tabaci S-4971BT1; assay type: functional
Bemisia tabaci [21] = test: Resistance index, ratio of LC50 for DAS insecticide-resistant Bemisia tabaci B-biotype R-PB (sweet potato whitefly) to LC50 for drug sensitive Bemisia tabaci DAS lab strain; assay type: functional
Myzus persicae [22] = test: Resistance index, ratio of LC50 for drug resistant Myzus persicae R-4013A (green peach aphid) to LC50 for Myzus persicae S-USIL; assay type: functional
Bemisia tabaci [23] = test: Insecticidal activity against rothamsted-resistant Bemisia tabaci Q-biotype R-CHLORAKA (sweet potato whitefly) by leaf disk bioassay; assay type: functional; details: foliar
Bemisia tabaci [24] = test: Insecticidal activity against Bemisia tabaci SUD-S (sweet potato whitefly) by leaf disk bioassay; assay type: functional; details: foliar
[25] = as §1; assay type: ADME; details: 24 h

| Compound | LC50 (Aphis gossypii) [µg/mL] | LC50 (Myzus persicae [1]) [µg/mL] | LC50 (Myzus persicae [2]) [µg/mL] | LC50 (Myzus persicae [3]) [µg/mL] | LC50 (Bemisia tabaci [4]) [µg/mL] | LC50 (Bemisia tabaci [5]) [µg/mL] | LC50 (Bemisia tabaci [6]) [µg/mL] | LC50 (Bemisia tabaci [7]) [µg/mL] | LC50 (Bemisia tabaci [8]) [µg/mL] | LC50 (Bemisia tabaci [9]) [µg/mL] | LC50 (Bemisia tabaci [10]) [µg/mL] | Activity (Drosophila melanogaster) | remaining at 24 h (CYP6G1 [12]) [%] | remaining at 24 h (CYP6G1 [13]) [%] | Efficacy (Myzus persicae [14]) [%] | Efficacy (Myzus persicae [15]) [%] | RatioLC50 (Bemisia tabaci [18]) | RatioLC50 (Myzus persicae [22]) | LC50 (Bemisia tabaci [23]) [µg/mL] | LC50 (Bemisia tabaci [24]) [µg/mL] | also measured |
| --- | --- | --- | --- | --- | --- | --- | --- | --- | --- | --- | --- | --- | --- | --- | --- | --- | --- | --- | --- | --- | --- |
| CC(c1ccc(C(F)(F)F)nc1)S(C)(=O)=NC#N (configuration not stated) [SULFOXAFLOR] | 0.2 (≈ 0.721 µM) | 1.52 (≈ 5.48 µM) | 4.13 (≈ 14.9 µM) | 0.074 (≈ 0.267 µM) | 18 (≈ 64.9 µM) | 39 (≈ 141 µM) | 28 (≈ 101 µM) | 18 (≈ 64.9 µM) | 6.4 (≈ 23.1 µM) | 2.8 (≈ 10.1 µM) | 0.85 (≈ 3.07 µM) | Active | 108 | 105 | 90 | 100 | 2.8 | 0.37 | 5 (≈ 18 µM) | 1.8 (≈ 6.49 µM) | Activity (Myzus persicae [11]): Active; Efficacy (Myzus persicae [16]): 100%; half-life at 1000 ppm [17]: 88 h; RatioLC50 (Bemisia tabaci [19]): 2.2; RatioLC50 (Bemisia tabaci [20]): 1.6; RatioLC50 (Bemisia tabaci [21]): 2.3 |
| C/C(=N\C#N)N(C)Cc1ccc(Cl)nc1 [ACETAMIPRID] | – | – | – | – | – | – | – | – | – | – | – | – | 0 | – | – | – | – | – | – | – | Drug recovery [25]: 122.7% |
| O=[N+]([O-])/N=C1\NCCN1Cc1ccc(Cl)nc1 [IMIDACLOPRID] | 7.8 (≈ 30.5 µM) | 15.3 (≈ 59.8 µM) | 0.896 (≈ 3.5 µM) | 0.09 (≈ 0.352 µM) | 4.4 (≈ 17.2 µM) | 4500 (≈ 17600 µM) | > 1000 | 4.4 (≈ 17.2 µM) | 174 (≈ 681 µM) | 0.2 (≈ 0.782 µM) | 0.37 (≈ 1.45 µM) | Active | – | – | 21 | 42 | >833 | 17.1 | > 1000 | 1.23 (≈ 4.81 µM) | Efficacy (Myzus persicae [16]): 100%; RatioLC50 (Bemisia tabaci [19]): 1022; RatioLC50 (Bemisia tabaci [20]): >230; RatioLC50 (Bemisia tabaci [21]): 870 |
| CC(c1ccc(Cl)nc1)S(C)(=O)=NC#N (configuration not stated) | 3 (≈ 12.3 µM) | 12.5 (≈ 51.3 µM) | 62.3 (≈ 256 µM) | 0.374 (≈ 1.53 µM) | – | – | – | – | – | – | 0.29 (≈ 1.19 µM) | – | – | – | – | – | 2.9 | 0.2 | 13.2 (≈ 54.2 µM) | 4.48 (≈ 18.4 µM) | – |
| O=[N+]([O-])NC1=NCCN1Cc1ccc(Cl)nc1 [IMIDACLOPRID] | – | – | – | – | – | – | – | – | – | – | – | – | 4.5 | 115 | – | – | – | – | – | – | half-life at 1000 ppm [17]: 7 h |

From ChEMBL document CHEMBL3046693, “Discovery and characterization of sulfoxaflor, a novel insecticide targeting sap-feeding pests” (J Agric Food Chem, 2011)
